Data on 13 molecules can be found in ChEMBL document CHEMBL1138570, “2-Acylhydrazino-5-arylpyrrole derivatives: synthesis and antifungal activity evaluation” (Eur J Med Chem, 2009).

The structures appear in SMILES notation. Values after ≈ are worked out from the molar mass of the structure shown. Where only a bound is given, the exact number is not on record here.

What is called MFC is the lowest tested concentration that kills the fungus rather than only halting it. Read a high MFC as weaker fungicidal potency. For orientation: MIC means the least concentration at which growth counts as inhibited.

Format in all cases: functional
Assay [1] has as its system Candida albicans. The assay is described as follows: Antimicrobial activity against Candida albicans ATCC 10231 after 72 hrs by broth microdilution method. To be noted: ATCC 10231, 72 h. The gist of the method:
(§1)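 MFC: after MIC reading, a sample from each well was plated on Sabouraud dextrose agar and incubated 72 h at 35 °C. MFC was taken as the minimum concentration killing >99% of the original inoculum. The MIC step was NCCLS broth microdilution in MOPS-buffered RPMI 1640 (pH 7.0), with 2 ×10⁴ cells/mL, overnight at 35 °C.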
Background: In broth dilution the organism is exposed to a series of concentrations in liquid medium.

The test system of assay [2] is Candida parapsilosis. As to the kind of experiment: Antimicrobial activity against Candida parapsilosis by broth microdilution method. Conditions: Lodderomyces parapsilosis. The method in brief: (§2)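 MIC by NCCLS broth microdilution. Medium was RPMI 1640 with L-glutamine, buffered with 0.165 M MOPS at pH 7.0. Twofold drug dilutions ran 0.008–200 mg/L. Inoculum was set spectrophotometrically to 10⁶ CFU/mL, then diluted in medium to 2 ×10⁴ cells/mL. Plates were incubated overnight at 35 °C in humid air, agitated, and read visually and at 450 nm.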

The test system of assay [3] is Pichia kudriavzevii. The assay is described as follows: Antimicrobial activity against Candida krusei by broth microdilution method. The method in brief: as §2
Assay [4] relates to Nakaseomyces glabratus. The assay is described as follows: Antimicrobial activity against Candida glabrata by broth microdilution method. The method in brief:
as §2

In assay [5] the test system is Candida parapsilosis. The assay is described as follows: Antimicrobial activity against Candida parapsilosis after 72 hrs by broth microdilution method. Conditions: Lodderomyces parapsilosis. The method in brief:
as §1

The test system of assay [6] is Pichia kudriavzevii. As to the kind of experiment: Antimicrobial activity against Candida krusei after 72 hrs by broth microdilution method. The gist of the method:
as §1

The subject of assay [7] is Nakaseomyces glabratus. As to the kind of experiment: Antimicrobial activity against Candida glabrata after 72 hrs by broth microdilution method. The gist of the method: as §1
Assay [8] has as its system Candida albicans. The assay is described as follows: Antimicrobial activity against Candida albicans ATCC 10231 by broth microdilution method. The gist of the method:
as §2

As for `CCOC(=O)c1cc(-c2ccc(OC)cc2)[nH]c1NNC(=O)CCOC`, the minimum fungicidal concentration (MFC) in the assay on Candida albicans [1] was determined as 6.25 mg/L (≈ 17.3 µM); with Candida parapsilosis [5], 100 mg/L (≈ 277 µM); in the assay on Pichia kudriavzevii [6], 100 mg/L (≈ 277 µM); against Nakaseomyces glabratus [7], 100 mg/L (≈ 277 µM). Besides, the minimum inhibitory concentration (MIC) with Candida parapsilosis [2] was found to be 25 mg/L (≈ 69.2 µM); with Pichia kudriavzevii [3] it was 50 mg/L (≈ 138 µM); in the assay on Nakaseomyces glabratus [4] it was 12.5 mg/L (≈ 34.6 µM); in the assay on Candida albicans [8], 6.25 mg/L (≈ 17.3 µM).
In the case of `CCCC(=O)NNc1[nH]c(-c2ccc(OC)cc2)cc1C(=O)OCC`, the MFC with Candida albicans [1] is 12.5 mg/L (≈ 36.2 µM); against Candida parapsilosis [5], greater than 100 mg/L; against Pichia kudriavzevii [6], 100 mg/L (≈ 290 µM); in the assay with Nakaseomyces glabratus [7], greater than 100 mg/L. Also, the MIC against Candida parapsilosis [2] is 12.5 mg/L (≈ 36.2 µM); against Pichia kudriavzevii [3] it was 50 mg/L (≈ 145 µM); against Nakaseomyces glabratus [4], greater than 100 mg/L; in the assay with Candida albicans [8], 12.5 mg/L (≈ 36.2 µM).
In the case of `CCOC(=O)c1cc(-c2ccccc2)[nH]c1NNC(=O)Cc1ccc(OC)cc1`, the minimum fungicidal concentration (MFC) with Candida albicans [1], with Candida parapsilosis [5], in the assay with Pichia kudriavzevii [6] and against Nakaseomyces glabratus [7] was greater than 100 mg/L throughout. The minimum inhibitory concentration (MIC) was 50 mg/L (≈ 127 µM) in the assay with Candida parapsilosis [2], 50 mg/L (≈ 127 µM) against Pichia kudriavzevii [3], greater than 100 mg/L in the assay with Nakaseomyces glabratus [4] and greater than 100 mg/L against Candida albicans [8].
Take `CCOC(=O)c1cc(-c2ccccc2)[nH]c1NNC(=O)CCOC`: the MFC in the assay with Candida albicans [1] came to 6.25 mg/L (≈ 18.9 µM); with Candida parapsilosis [5] it was 25 mg/L (≈ 75.4 µM); against Pichia kudriavzevii [6], 50 mg/L (≈ 151 µM); in the assay on Nakaseomyces glabratus [7] it was 25 mg/L (≈ 75.4 µM). In addition, the MIC was 6.25 mg/L (≈ 18.9 µM) with Candida parapsilosis [2], 12.5 mg/L (≈ 37.7 µM) with Pichia kudriavzevii [3], 6.25 mg/L (≈ 18.9 µM) against Nakaseomyces glabratus [4] and 3.12 mg/L (≈ 9.42 µM) in the assay on Candida albicans [8].
As to `CC(=O)NNc1[nH]c(-c2ccccc2)cc1C#N`, the MFC is 3.12 mg/L (≈ 13 µM) in the assay on Candida albicans [1], 12.5 mg/L (≈ 52 µM) with Candida parapsilosis [5], 6.25 mg/L (≈ 26 µM) in the assay on Pichia kudriavzevii [6] and 12.5 mg/L (≈ 52 µM) against Nakaseomyces glabratus [7]. Further, the minimal inhibitory concentration (MIC) came out at 3.12 mg/L (≈ 13 µM) against Candida parapsilosis [2], 3.12 mg/L (≈ 13 µM) against Pichia kudriavzevii [3], 6.25 mg/L (≈ 26 µM) in the assay with Nakaseomyces glabratus [4] and 3.12 mg/L (≈ 13 µM) with Candida albicans [8].
For the molecule `CCOC(=O)c1cc(-c2ccccc2)[nH]c1NNC(=O)CC`, the MFC in the assay on Candida albicans [1] came out at 12.5 mg/L (≈ 41.5 µM); in the assay on Candida parapsilosis [5] it was 25 mg/L (≈ 83 µM); with Pichia kudriavzevii [6], 25 mg/L (≈ 83 µM); against Nakaseomyces glabratus [7] it was 12.5 mg/L (≈ 41.5 µM). For the same molecule, the minimum inhibitory concentration (MIC) worked out at 6.25 mg/L (≈ 20.7 µM) against Candida parapsilosis [2], 12.5 mg/L (≈ 41.5 µM) in the assay on Pichia kudriavzevii [3], 6.25 mg/L (≈ 20.7 µM) with Nakaseomyces glabratus [4] and 3.12 mg/L (≈ 10.4 µM) in the assay with Candida albicans [8].
`CCOC(=O)c1cc(-c2ccc(OC)cc2)[nH]c1NNC(=O)CC`: the minimal fungicidal concentration (MFC) in the assay on Candida albicans [1] was found to be 12.5 mg/L (≈ 37.7 µM); in the assay with Candida parapsilosis [5], 25 mg/L (≈ 75.4 µM); in the assay with Pichia kudriavzevii [6], 100 mg/L (≈ 302 µM); with Nakaseomyces glabratus [7] it was 12.5 mg/L (≈ 37.7 µM). Moreover, the minimum inhibitory concentration (MIC) was determined as 12.5 mg/L (≈ 37.7 µM) with Candida parapsilosis [2], 25 mg/L (≈ 75.4 µM) in the assay on Pichia kudriavzevii [3], 6.25 mg/L (≈ 18.9 µM) in the assay on Nakaseomyces glabratus [4] and 3.12 mg/L (≈ 9.42 µM) against Candida albicans [8].
As for `CCCC(=O)NNc1[nH]c(-c2ccc(Cl)cc2)cc1C(=O)OCC`, the MFC in the assay on Candida albicans [1], with Candida parapsilosis [5], with Pichia kudriavzevii [6] and with Nakaseomyces glabratus [7] was greater than 100 mg/L throughout. The minimal inhibitory concentration (MIC) in the assay with Candida parapsilosis [2], in the assay with Pichia kudriavzevii [3], with Nakaseomyces glabratus [4] and in the assay on Candida albicans [8] was greater than 100 mg/L in each case.
For the molecule `CCCC(=O)NNc1[nH]c(-c2ccc(C)cc2)cc1C(=O)OCC`, the MFC with Candida albicans [1], against Candida parapsilosis [5], against Pichia kudriavzevii [6] and in the assay with Nakaseomyces glabratus [7] was greater than 100 mg/L each time. Also, the MIC against Candida parapsilosis [2] was 25 mg/L (≈ 75.9 µM); against Pichia kudriavzevii [3], greater than 100 mg/L; with Nakaseomyces glabratus [4], greater than 100 mg/L; with Candida albicans [8] it was greater than 100 mg/L.
Take `CCOC(=O)c1cc(-c2ccc(C)cc2)[nH]c1NNC(C)=O`: the minimum fungicidal concentration (MFC) with Candida albicans [1] was greater than 100 mg/L; against Candida parapsilosis [5], 50 mg/L (≈ 166 µM); in the assay on Pichia kudriavzevii [6], greater than 100 mg/L; against Nakaseomyces glabratus [7], greater than 100 mg/L. The MIC in the assay on Candida parapsilosis [2] was 50 mg/L (≈ 166 µM); in the assay on Pichia kudriavzevii [3], 100 mg/L (≈ 332 µM); in the assay with Nakaseomyces glabratus [4], greater than 100 mg/L; against Candida albicans [8], greater than 100 mg/L.
`CCOC(=O)NNc1[nH]c(-c2ccccc2)cc1C(=O)OCC`: the MFC against Candida albicans [1] turned out to be 3.12 mg/L (≈ 9.83 µM); against Candida parapsilosis [5], 12.5 mg/L (≈ 39.4 µM); against Pichia kudriavzevii [6], 25 mg/L (≈ 78.8 µM); in the assay with Nakaseomyces glabratus [7] it was 12.5 mg/L (≈ 39.4 µM). Moreover, the MIC against Candida parapsilosis [2] amounted to 6.25 mg/L (≈ 19.7 µM); against Pichia kudriavzevii [3], 12.5 mg/L (≈ 39.4 µM); in the assay with Nakaseomyces glabratus [4], 6.25 mg/L (≈ 19.7 µM); against Candida albicans [8], 3.12 mg/L (≈ 9.83 µM).
`CCOC(=O)c1cc(-c2ccccc2)[nH]c1NNC(C)=O`: the minimum fungicidal concentration (MFC) was 12.5 mg/L (≈ 43.5 µM) with Candida albicans [1], 100 mg/L (≈ 348 µM) against Candida parapsilosis [5], 50 mg/L (≈ 174 µM) against Pichia kudriavzevii [6] and greater than 100 mg/L in the assay with Nakaseomyces glabratus [7]. Further, the MIC against Candida parapsilosis [2] is 50 mg/L (≈ 174 µM); in the assay with Pichia kudriavzevii [3] it was 50 mg/L (≈ 174 µM); in the assay on Nakaseomyces glabratus [4], 12.5 mg/L (≈ 43.5 µM); in the assay on Candida albicans [8], 12.5 mg/L (≈ 43.5 µM).
`CCOC(=O)NNc1[nH]c(-c2ccc(Cl)cc2)cc1C(=O)OCC`: the MFC is greater than 100 mg/L in the assay with Candida albicans [1], 12.5 mg/L (≈ 35.5 µM) against Candida parapsilosis [5], greater than 100 mg/L against Pichia kudriavzevii [6] and greater than 100 mg/L against Nakaseomyces glabratus [7]. For the same molecule, the MIC is 12.5 mg/L (≈ 35.5 µM) against Candida parapsilosis [2], 50 mg/L (≈ 142 µM) in the assay with Pichia kudriavzevii [3], greater than 100 mg/L in the assay on Nakaseomyces glabratus [4] and 25 mg/L (≈ 71.1 µM) in the assay on Candida albicans [8].
